In assay [1] the test system is Rattus norvegicus. Description: In vivo percent reduction on LDL+VLDL of the rat at 30 mg/kg after 5 days. Type of assay: functional. The procedure, abridged:
(§1)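 Male Sprague-Dawley rats, 11 weeks old, fed standard chow and water ad libitum. Drug or vehicle suspended in 0.5% w/v arabic gum and given orally once daily at 0.3, 3 or 30 mg/kg; duration is 4 days in the methods and 5 days in the table. Plasma taken in the fed state. TG, FFA and total cholesterol measured enzymatically. HDL obtained by precipitation; LDL+VLDL = total minus HDL cholesterol. Values are mean percent reduction, N = 5 or 6.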

The target of assay [2] is T1, Peroxisome proliferator-activated receptor delta (Homo sapiens, UniProt Q03181).
T1 sequence (Q03181 whole entry): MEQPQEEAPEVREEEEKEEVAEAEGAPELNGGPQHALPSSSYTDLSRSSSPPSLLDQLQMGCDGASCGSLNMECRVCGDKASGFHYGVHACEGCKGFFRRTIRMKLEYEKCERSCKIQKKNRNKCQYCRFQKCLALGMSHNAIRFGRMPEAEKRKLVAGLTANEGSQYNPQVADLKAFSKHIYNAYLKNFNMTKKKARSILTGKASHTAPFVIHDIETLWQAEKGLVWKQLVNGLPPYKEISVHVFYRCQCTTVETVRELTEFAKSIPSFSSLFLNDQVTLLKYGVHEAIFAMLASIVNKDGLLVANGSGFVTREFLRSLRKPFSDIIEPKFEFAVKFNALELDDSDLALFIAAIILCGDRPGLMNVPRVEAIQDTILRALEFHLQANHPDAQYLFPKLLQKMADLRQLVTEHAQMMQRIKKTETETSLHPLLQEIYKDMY
Description: Agonist activity on Gal4 chimeric human Peroxisome proliferator activated receptor delta expressed in CHO-K1 cells. The format is functional, cell-based.

Assay [3] deals with Rattus norvegicus. Description: In vivo percent reduction on FFA of the rat at 30 mg/kg after 5 days. The format is functional. The procedure, abridged:
as §1

The subject of assay [4] is Rattus norvegicus. Description: In vivo percent reduction on total cholesterol of the rat at 30 mg/kg after 5 days. Type of assay: functional. The method, boiled down: as §1
In assay [5] the test system is Rattus norvegicus. Description: In vivo percent reduction on TG of the rat at 30 mg/kg after 5 days. Type of assay: functional. The method, boiled down: as §1
In assay [6] the test system is Rattus norvegicus. Description: In vivo percent reduction on total cholesterol of the normal rat at 3 mg/kg. The format is functional. The procedure, abridged:
as §1

Assay [7] has as its system Rattus norvegicus. Kind of assay: In vivo percent reduction on TG of the normal rat at 0.3 mg/kg. Type of assay: functional. The procedure, abridged: as §1
Assay [8] concerns Rattus norvegicus. Description: In vivo percent reduction on FFA of the normal rat at 3 mg/kg. Type of assay: functional. The procedure, abridged: as §1
Assay [9] relates to Rattus norvegicus. Kind of assay: In vivo percent reduction on LDL+VLDL of the rat at 0.3 mg/kg after 5 days. Type of assay: functional. The procedure, abridged:
as §1

Assay [10] deals with Rattus norvegicus. Description: In vivo percent reduction on FFA of the rat at 0.3 mg/kg after 5 days. The format is functional. The method, boiled down:
as §1

The subject of assay [11] is Rattus norvegicus. Description: In vivo percent reduction on total cholesterol of the normal rat at 30 mg/kg. Type of assay: functional. The procedure, abridged: as §1
Assay [12] concerns Rattus norvegicus. Description: In vivo percent reduction on TG of the rat at 3 mg/kg after 5 days. The format is functional. The procedure, abridged:
as §1

The test system of assay [13] is Rattus norvegicus. Kind of assay: In vivo percent reduction on TG of the normal rat at 30 mg/kg. The format is functional. The method, boiled down:
as §1

Assay [14] concerns Rattus norvegicus. Description: In vivo percent reduction on LDL+VLDL of the normal rat at 30 mg/kg. The format is functional. The method, boiled down:
as §1

The test system of assay [15] is Rattus norvegicus. Description: In vivo percent reduction on FFA of the normal rat at 0.3 mg/kg. Type of assay: functional. The procedure, abridged: as §1
Assay [16] relates to Rattus norvegicus. Kind of assay: In vivo percent reduction on TG of the normal rat at 3 mg/kg. The format is functional. The method, boiled down: as §1
In assay [17] the test system is Rattus norvegicus. Description: In vivo percent reduction on total cholesterol of the normal rat at 0.3 mg/kg. Type of assay: functional. The method, boiled down: as §1
Assay [18] relates to Rattus norvegicus. Description: In vivo percent reduction on LDL+VLDL of the rat at 3 mg/kg after 5 days. The format is functional. The procedure, abridged:
as §1

The subject of assay [19] is Rattus norvegicus. Description: In vivo percent reduction on FFA of the normal rat at 30 mg/kg. Type of assay: functional. The procedure, abridged: as §1
Assay [20] deals with Rattus norvegicus. Description: In vivo percent reduction on total cholesterol of the rat at 0.3 mg/kg after 5 days. Type of assay: functional. The method, boiled down: as §1
Assay [21] relates to Rattus norvegicus. Kind of assay: In vivo percent reduction on LDL+VLDL of the normal rat at 0.3 mg/kg. The format is functional. The procedure, abridged:
as §1

Assay [22] deals with Rattus norvegicus. Kind of assay: In vivo percent reduction on TG of the rat at 0.3 mg/kg after 5 days. Type of assay: functional. The procedure, abridged: as §1
The subject of assay [23] is Rattus norvegicus. Kind of assay: In vivo percent reduction on total cholesterol of the rat at 3 mg/kg after 5 days. The format is functional. The method, boiled down:
as §1

Assay [24] relates to Rattus norvegicus. Kind of assay: In vivo percent reduction on LDL+VLDL of the normal rat at 3 mg/kg. The format is functional. The procedure, abridged: as §1
The test system of assay [25] is Rattus norvegicus. Description: In vivo percent reduction on FFA of the rat at 3 mg/kg after 5 days. Type of assay: functional. The method, boiled down:
as §1

Assay [26] has as its target T2, Peroxisome proliferator-activated receptor alpha (Homo sapiens) (UniProt Q07869).
T2 sequence (whole entry): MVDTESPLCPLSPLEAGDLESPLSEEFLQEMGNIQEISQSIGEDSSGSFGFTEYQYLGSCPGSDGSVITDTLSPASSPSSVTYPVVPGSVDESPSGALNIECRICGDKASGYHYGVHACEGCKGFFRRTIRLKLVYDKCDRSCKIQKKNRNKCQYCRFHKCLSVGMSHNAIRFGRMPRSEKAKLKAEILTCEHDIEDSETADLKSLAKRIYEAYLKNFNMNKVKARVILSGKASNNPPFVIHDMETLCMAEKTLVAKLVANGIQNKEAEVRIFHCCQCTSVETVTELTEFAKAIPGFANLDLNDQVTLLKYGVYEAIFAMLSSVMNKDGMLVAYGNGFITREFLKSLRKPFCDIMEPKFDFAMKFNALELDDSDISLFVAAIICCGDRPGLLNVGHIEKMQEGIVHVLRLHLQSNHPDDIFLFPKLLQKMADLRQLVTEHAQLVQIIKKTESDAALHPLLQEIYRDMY
Description: Agonist activity on Gal4 chimeric human Peroxisome proliferator activated receptor alpha expressed in CHO-K1 cells. Type of assay: functional, cell-based. The procedure, abridged: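 GAL4–human PPAR LBD chimera, reporter assay in CHO-K1 cells. Cells seeded at 5 × 10⁴/well in Ham's F12 with 10% FCS for 24 h at 37 °C. Cotransfected for 2 h (lipofectamine) per well with 40 ng GAL4/PPAR LBD, 400 ng pFR-Luc and 5 ng pRL-TK. Compounds applied for 20 h at 37 °C, then luciferase read from cell lysates. EC50 is 50% of maximal reporter activity, from curve fit, n = 3.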

In assay [27] the target is T3, Peroxisome proliferator-activated receptor delta (Homo sapiens) (UniProt Q03181).
T3 sequence (whole entry): T1 sequence (Q03181 whole entry)
Kind of assay: In vitro In vitro effective concentration for agonist activity on human Peroxisome proliferator activated receptor delta-GAL4 chimeric receptor in transfected CHO-K1 cells at 10 uM; inactive. Type of assay: functional, cell-based.

Assay [28] deals with T4, Peroxisome proliferator-activated receptor gamma (Homo sapiens) (UniProt P37231).
T4 sequence (whole entry): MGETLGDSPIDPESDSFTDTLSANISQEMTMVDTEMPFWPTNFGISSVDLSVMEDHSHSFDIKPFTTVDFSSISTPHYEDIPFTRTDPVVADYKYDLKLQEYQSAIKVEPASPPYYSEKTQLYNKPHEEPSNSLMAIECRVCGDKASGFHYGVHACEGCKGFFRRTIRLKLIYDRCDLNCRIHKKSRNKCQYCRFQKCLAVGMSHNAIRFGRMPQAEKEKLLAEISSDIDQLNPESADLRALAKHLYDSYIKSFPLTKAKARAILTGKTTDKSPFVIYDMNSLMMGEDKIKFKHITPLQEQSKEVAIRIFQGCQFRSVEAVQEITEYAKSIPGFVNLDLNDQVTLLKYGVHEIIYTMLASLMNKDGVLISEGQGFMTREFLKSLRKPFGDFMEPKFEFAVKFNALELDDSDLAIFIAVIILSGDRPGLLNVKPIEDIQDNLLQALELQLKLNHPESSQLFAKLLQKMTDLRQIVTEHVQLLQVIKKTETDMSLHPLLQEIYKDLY
Description: In vitro effective concentration for agonist activity on human Peroxisome proliferator activated receptor gamma-Gal4 chimeric receptor in transfected CHO-K1 cells at 10 uM. Type of assay: functional, cell-based.

Assay [29] addresses T3, Peroxisome proliferator-activated receptor delta (Homo sapiens). Kind of assay: In vitro effective concentration for agonist activity on human Peroxisome proliferator activated receptor delta-GAL4 chimeric receptor in transfected CHO-K1 cells at 10 uM; inactive.

For orientation: EC50 means the midpoint of the concentration-response curve.

Active and inactive are the calls of the source. The calls are words filed in the database; no cut-off is given here.

On to `CC(C)(Oc1ccc(CCNC(=O)c2ccc(Cl)cc2)cc1)C(=O)O` [BEZAFIBRATE], for which the Reduction is given as 22% in the assay with Rattus norvegicus [1], 46% in the assay on Rattus norvegicus [3], 27% in the assay with Rattus norvegicus [4] and 41% with Rattus norvegicus [5]. Moreover, the concentration giving a half-maximal response (EC50) in assay [2] was more than 143 µM.

For `CC[C@@H](Cc1ccc(OC)c(C(=O)NCc2ccc(C(F)(F)F)cc2)c1)C(=O)O`, the Reduction is on record as 26% in the assay on Rattus norvegicus [6]; -1% in the assay with Rattus norvegicus [7]; 27% with Rattus norvegicus [8]; 29% in the assay on Rattus norvegicus [9]; 12% in the assay with Rattus norvegicus [10]; 32% with Rattus norvegicus [11]. In addition, the Reduction in the assay with Rattus norvegicus [12] was 25%; with Rattus norvegicus [13] it was 33%; in the assay with Rattus norvegicus [1], 60%; with Rattus norvegicus [14] it was 58%; in the assay on Rattus norvegicus [15], 11%; in the assay with Rattus norvegicus [16], 26%. The Reduction worked out at 19% in the assay with Rattus norvegicus [17]; 58% with Rattus norvegicus [18]; 72% in the assay on Rattus norvegicus [19]; 22% in the assay on Rattus norvegicus [20]; 46% with Rattus norvegicus [21]; 15% with Rattus norvegicus [22]. For the same compound, the Reduction in the assay with Rattus norvegicus [23] was determined as 29%; with Rattus norvegicus [24] it was 56%; with Rattus norvegicus [3] it was 69%; in the assay on Rattus norvegicus [4] it was 35%; with Rattus norvegicus [5] it was 56%; in the assay on Rattus norvegicus [25], 28%.

Regarding `COc1ccc(CC(=O)O)cc1C(=O)NCc1ccc(C(F)(F)F)cc1`, the IA entry in assay [26], in assay [27] and in assay [28] was “inactive” each time.

Consider `COc1ccc(CC2SC(=O)NC2=O)cc1C(=O)NCc1ccc(C(F)(F)F)cc1` (stereo not drawn), for which the IA entry in assay [29] was “inactive”.

The values above are taken from ChEMBL document CHEMBL1145047, “Design, synthesis, and evaluation of substituted phenylpropanoic acid derivatives as human peroxisome proliferator activated receptor activators. Discovery of potent and human peroxisome proliferator activated receptor alpha subtype-selective activators” (J Med Chem, 2003).
